Measurements taken from paper PMC3717159 (Investigational New Drugs, 2012).
pIC50: −log10 of the molar value.

Assays:
human MET kinase domain [1] = biological target: T1, human MET kinase domain (Homo sapiens, UniProt P08581); test: MET kinase radiometric filter-binding assay; type: biochemical; conditions: versus ATP
human MET kinase domain [2] = biological target: T1, human MET kinase domain; test: MET kinase spin column assay; type: biochemical; conditions: from Koff
DU145 cells = test: HGF induced cell scattering assay; type: cell-based; conditions: 0.01–10 μM, HGF 20 ng/ml, 48 h, colony counts
Summary of the method: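 DU145 cells (2 × 10^3/well) were plated on poly-D-lysine and given test compound (0.4 % DMSO), then immediately human HGF (20 ng/ml). After 48 h at 37 °C, cells were fixed in 2 % formaldehyde and stained with Alexa488-phalloidin plus propidium iodide. Colonies (≥ 4 cells) were counted by laser-scanning microplate cytometry.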

MV4-11 cells = test: In vitro anti-proliferative activity for MV4-11 cells; type: cell-based; conditions: Homo sapiens, MV4-11, read-out: in vitro anti-proliferative activity IC50
[3] = biological target: MET phosphorylation in S114 xenograft tumors (Homo sapiens, UniProt P08581); test: In vivo MET target inhibition in S114 xenograft tumors; parameters: species or system mouse
MET phosphorylation in S114 xenograft tumors, sequence (P08581 25-1390): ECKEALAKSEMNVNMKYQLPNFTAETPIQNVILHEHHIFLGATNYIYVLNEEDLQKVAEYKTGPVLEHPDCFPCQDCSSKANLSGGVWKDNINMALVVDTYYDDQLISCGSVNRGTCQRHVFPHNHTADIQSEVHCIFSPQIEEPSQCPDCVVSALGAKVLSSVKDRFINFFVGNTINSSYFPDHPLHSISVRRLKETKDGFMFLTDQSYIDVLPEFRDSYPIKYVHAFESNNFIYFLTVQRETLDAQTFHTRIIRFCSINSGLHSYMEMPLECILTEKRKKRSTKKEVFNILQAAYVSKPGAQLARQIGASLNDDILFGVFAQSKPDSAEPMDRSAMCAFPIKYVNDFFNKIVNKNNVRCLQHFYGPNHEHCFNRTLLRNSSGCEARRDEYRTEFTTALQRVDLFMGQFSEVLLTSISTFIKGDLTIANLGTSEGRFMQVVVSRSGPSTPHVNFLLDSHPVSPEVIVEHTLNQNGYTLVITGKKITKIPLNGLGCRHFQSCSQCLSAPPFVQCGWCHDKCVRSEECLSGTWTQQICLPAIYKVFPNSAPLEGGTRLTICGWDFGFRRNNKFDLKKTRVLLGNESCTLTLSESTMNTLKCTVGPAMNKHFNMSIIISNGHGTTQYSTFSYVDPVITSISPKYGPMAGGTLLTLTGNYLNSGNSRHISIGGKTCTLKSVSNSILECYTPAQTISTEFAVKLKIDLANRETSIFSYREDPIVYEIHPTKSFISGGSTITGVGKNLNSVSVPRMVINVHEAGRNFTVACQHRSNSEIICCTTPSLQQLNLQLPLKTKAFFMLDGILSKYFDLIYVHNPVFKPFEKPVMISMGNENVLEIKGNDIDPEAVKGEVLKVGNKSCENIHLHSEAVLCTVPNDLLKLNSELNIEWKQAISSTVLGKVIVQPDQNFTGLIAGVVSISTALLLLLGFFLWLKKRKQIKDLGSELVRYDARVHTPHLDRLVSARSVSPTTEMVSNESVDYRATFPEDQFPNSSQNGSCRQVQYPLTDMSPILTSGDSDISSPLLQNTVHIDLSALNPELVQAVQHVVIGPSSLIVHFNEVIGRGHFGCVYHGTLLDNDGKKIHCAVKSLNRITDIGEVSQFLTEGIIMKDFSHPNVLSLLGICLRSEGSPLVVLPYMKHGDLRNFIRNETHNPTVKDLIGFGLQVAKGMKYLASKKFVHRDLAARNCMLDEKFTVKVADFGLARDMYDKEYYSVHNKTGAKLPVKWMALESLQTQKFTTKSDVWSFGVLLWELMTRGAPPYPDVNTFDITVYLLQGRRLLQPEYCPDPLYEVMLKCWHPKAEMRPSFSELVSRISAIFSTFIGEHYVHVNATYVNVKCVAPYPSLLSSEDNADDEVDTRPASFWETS
Summary of the method: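 Subcutaneous tumors from S114 cells (NIH3T3-derived murine line engineered to express human MET and HGF) in nude mice. Test compound in 10 % acacia, single oral dose. Dose response read 2 h post-dose (n = 8 per dose group, 4 studies pooled); 12 mg/kg time course over 24 h. Tumor phospho-MET measured by MSD ELISA relative to vehicle group, with pharmacokinetic analysis alongside.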

Pharmacokinetics in mice = conditions: mouse, in vivo, oral
[4] = Pharmacokinetics in non-human primate; conditions: in vivo, oral
U-87MG xenograft = test: Anti-tumor growth activity, xenograft model; type: in vivo, mouse; conditions: MET autocrine model, oral
Summary of the method: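 U-87MG xenografts were grown in nude mice. Test compound in 10 % acacia was given orally twice daily, either continuously or intermittently. The 5/2 schedule (5 dosing days, 2 off) ran for 4 cycles; the 9/5 schedule (9 dosing days, 5 off) ran for 2 cycles. Tumour growth was compared with vehicle controls.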

KP4 xenograft = test: Anti-tumor growth activity, xenograft model; type: in vivo, mouse; conditions: KP4, MET autocrine model, oral
Summary of the method: (§1)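 Xenografts were grown in athymic or CD-1 nude mice. Test compound was formulated in 10 % acacia and given orally twice daily without interruption. Tumour growth was compared with a vehicle-treated control group.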

MKN45 xenograft = test: Anti-tumor growth activity, xenograft model; type: in vivo, mouse; conditions: MKN45, very high MET gene amplification, oral
Summary of the method: as §1

H441 xenograft = test: Anti-tumor growth activity, xenograft model; type: in vivo, mouse; conditions: H441, MET over-expression, oral
Summary of the method: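 H441 xenografts were grown in nude mice. Test compound in 10 % acacia was given orally twice daily, either continuously or on intermittent schedules. The 5/2 schedule (5 dosing days, 2 drug-free days) ran for 6 cycles; the 9/5 schedule (9 dosing days, 5 drug-free days) ran for 3 cycles. Tumour growth was compared with vehicle controls.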

H1993 xenograft = test: Anti-tumor growth activity, xenograft model; type: in vivo, mouse; conditions: H1993, co-express MET and MST1R, oral
Summary of the method: as §1

HT29 xenograft = test: Anti-tumor growth activity, xenograft model; type: in vivo, mouse; conditions: HT29, co-express MET and MST1R, oral
Summary of the method: as §1

MV4-11 xenograft = test: Anti-tumor growth activity, xenograft model; type: in vivo, mouse; conditions: MV4-11, FLT3-activating mutation, oral
Summary of the method: (§2)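 Nude mice (athymic or CD-1) carried H1299 orthotopic tumours or MV4-11 xenografts. Test compound was formulated in 10 % acacia and given orally.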

H1299 orthotopic model = test: Anti-tumor growth activity, orthotopic model of NSCLC; type: in vivo, mouse; conditions: AXL over-expression, oral
Summary of the method: as §2

U-87MG xenograft tumors = test: Multiplexed immunofluorescence tumor tissue imaging of U-87MG xenograft tumors; type: in vivo, mouse; conditions: 12 mg/kg once daily, 28 days, vs vehicle
Summary of the method: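 Mice bearing U-87MG xenografts received test compound orally (10 % acacia) at 1.3 or 12 mg/kg once daily for 28 days, or vehicle. Tumours were then excised and fixed in Zinc-Tris. One panel stained […], CD31, Ki67 and TUNEL; the other stained Hoechst, CD31, GLUT1 and smooth muscle actin. Staining was quantified by imaging.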

ALK = ALK (Homo sapiens, UniProt Q9UM73); test: Biochemical screening against 442 kinases
ALK, sequence (Q9UM73 19-1620): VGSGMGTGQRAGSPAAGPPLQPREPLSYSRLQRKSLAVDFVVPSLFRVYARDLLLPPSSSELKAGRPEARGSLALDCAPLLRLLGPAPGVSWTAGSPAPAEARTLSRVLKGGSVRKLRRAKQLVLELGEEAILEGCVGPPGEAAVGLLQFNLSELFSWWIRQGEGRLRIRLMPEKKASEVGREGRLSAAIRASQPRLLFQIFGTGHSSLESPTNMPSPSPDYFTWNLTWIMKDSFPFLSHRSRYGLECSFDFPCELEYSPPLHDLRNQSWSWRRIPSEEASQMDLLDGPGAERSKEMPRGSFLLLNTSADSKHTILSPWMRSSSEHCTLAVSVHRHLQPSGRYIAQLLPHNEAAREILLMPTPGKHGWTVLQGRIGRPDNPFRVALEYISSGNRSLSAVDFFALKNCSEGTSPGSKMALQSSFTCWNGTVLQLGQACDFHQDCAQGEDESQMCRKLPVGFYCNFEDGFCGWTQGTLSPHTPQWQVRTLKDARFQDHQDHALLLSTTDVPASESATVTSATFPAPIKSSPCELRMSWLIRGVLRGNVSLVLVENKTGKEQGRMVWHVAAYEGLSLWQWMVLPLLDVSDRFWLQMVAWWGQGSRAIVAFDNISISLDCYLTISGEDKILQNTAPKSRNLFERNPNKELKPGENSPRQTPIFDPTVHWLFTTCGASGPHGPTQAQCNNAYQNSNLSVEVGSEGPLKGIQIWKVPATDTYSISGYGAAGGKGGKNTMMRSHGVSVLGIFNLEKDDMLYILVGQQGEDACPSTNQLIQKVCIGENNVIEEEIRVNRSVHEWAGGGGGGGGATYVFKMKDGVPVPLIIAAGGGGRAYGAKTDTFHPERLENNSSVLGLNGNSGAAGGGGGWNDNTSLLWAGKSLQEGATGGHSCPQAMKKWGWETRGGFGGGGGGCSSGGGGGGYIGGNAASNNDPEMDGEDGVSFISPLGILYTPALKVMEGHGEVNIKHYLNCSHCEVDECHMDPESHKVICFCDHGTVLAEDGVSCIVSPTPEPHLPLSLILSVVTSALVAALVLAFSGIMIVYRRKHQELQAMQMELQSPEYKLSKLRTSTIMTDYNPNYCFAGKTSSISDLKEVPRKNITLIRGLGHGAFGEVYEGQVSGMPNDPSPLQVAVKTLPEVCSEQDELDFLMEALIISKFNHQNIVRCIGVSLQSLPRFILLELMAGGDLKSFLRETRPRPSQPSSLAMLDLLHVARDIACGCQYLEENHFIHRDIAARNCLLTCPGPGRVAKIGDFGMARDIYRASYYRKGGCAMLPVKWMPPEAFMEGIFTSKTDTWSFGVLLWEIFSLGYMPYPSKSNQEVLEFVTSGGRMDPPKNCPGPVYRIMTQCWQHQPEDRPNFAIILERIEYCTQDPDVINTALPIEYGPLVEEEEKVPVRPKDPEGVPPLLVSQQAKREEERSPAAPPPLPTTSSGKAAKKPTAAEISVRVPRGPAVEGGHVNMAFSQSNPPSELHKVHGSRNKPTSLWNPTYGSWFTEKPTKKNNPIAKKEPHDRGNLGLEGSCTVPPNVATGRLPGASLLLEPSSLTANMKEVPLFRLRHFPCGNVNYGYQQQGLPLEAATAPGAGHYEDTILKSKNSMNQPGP

LTK = LTK (Homo sapiens, UniProt P29376); test: Biochemical screening against 442 kinases
LTK, sequence (P29376 17-864): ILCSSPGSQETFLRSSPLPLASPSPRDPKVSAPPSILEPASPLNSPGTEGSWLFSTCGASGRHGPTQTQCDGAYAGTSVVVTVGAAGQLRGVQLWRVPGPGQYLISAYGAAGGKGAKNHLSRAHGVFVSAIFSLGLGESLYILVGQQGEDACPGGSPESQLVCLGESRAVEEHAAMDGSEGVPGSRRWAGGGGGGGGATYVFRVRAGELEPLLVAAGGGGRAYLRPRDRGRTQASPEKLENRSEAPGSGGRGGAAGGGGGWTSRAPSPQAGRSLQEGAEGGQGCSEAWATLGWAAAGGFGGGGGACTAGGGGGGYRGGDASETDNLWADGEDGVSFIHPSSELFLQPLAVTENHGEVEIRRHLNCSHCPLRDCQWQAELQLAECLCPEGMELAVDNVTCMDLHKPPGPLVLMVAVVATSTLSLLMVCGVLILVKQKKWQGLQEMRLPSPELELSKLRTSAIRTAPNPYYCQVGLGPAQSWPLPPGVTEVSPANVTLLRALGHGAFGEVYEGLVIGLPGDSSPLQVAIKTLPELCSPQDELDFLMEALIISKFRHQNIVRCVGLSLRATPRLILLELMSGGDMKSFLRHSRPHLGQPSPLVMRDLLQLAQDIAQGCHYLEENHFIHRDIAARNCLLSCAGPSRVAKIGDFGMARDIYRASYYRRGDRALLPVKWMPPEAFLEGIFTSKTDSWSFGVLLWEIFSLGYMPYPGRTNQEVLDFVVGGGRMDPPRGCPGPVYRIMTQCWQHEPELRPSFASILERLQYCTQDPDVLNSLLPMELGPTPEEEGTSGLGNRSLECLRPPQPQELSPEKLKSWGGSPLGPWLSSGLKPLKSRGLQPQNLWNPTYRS

[5] = S114 xenograft, 2 h after dose, oral, 4 studies
[6] = S114 xenograft, plasma concentration, 2 h after dose

T1 sequence (P08581 1078-1345 limits assumed): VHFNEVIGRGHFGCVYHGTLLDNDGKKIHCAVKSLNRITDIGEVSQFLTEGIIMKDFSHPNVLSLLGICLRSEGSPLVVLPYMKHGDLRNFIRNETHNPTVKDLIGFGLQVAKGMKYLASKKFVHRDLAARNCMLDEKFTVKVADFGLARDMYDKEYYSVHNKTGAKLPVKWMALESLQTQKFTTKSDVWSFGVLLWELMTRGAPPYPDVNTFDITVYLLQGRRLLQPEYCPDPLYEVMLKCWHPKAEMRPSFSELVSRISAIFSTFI

mode of inhibition (human MET kinase domain [1]): competitive
half-life (t1/2) (human MET kinase domain [2]): 8.75 h
pIC50 (MV4-11 cells): 8.40
p-MET inhibition in tumors by 16 h ([3]; S114 xenograft, 12 mg/kg oral, 16 h): no p-MET inhibition was observed
inhibition of p-MET ([3]; S114 xenograft, 12 mg/kg oral, at 2 h and maintained up to 8 h): Ninety-five percent
composite TED50 (50 % target inhibition dose) [3, 5]: 1.2 mg/kg
composite TED90 (90 % target inhibition dose) [3, 5]: 7.4 mg/kg
inhibition of MET phosphorylation ([3]; S114 xenograft, 2 h post-treatment, single 50-mg/kg dose, oral): 98%
TEC50 (the concentration that inhibited 50 % MET phosphorylation) [3, 6]: 0.2 µM
TEC90 (the concentration that inhibited 90 % MET phosphorylation) [3, 6]: 2 µM
inhibition at 12 mg/kg ([3]; mouse, po, read-out: inhibition of p-MET): 95%
half-life (Pharmacokinetics in mice): 2.9 h
half-life [4]: 14.3 h
activity against ALK (ALK): does not have significant activity
activity against LTK (LTK): does not have significant activity
Structure (SMILES): Cc1ccc(C(=O)Nc2ccc(Oc3cc4cnn(C)c4cc3-c3cn[nH]c3)c(F)c2)c(=O)n1-c1ccc(F)cc1 [LY2801653, N-(3-fluoro-4-{[1-methyl-6-(1H-pyrazol-4-yl)-1H-indazol-5 yl]oxy}phenyl)-1-(4-fluorophenyl)-6-methyl-2-oxo-1,2-dihydropyridine-3-carboxamide]
effect on HGF-induced DU-145 cell scattering (DU145 cells): completely blocked
anti-tumor growth effect (U-87MG xenograft): significant anti-tumor growth effect
anti-tumor growth effect (KP4 xenograft): significant anti-tumor growth effect
anti-tumor growth effect (MKN45 xenograft): significant anti-tumor growth effect
anti-tumor growth effect (H441 xenograft): significant anti-tumor growth effect
tumor activity in xenograft model (H1993 xenograft): demonstrates tumor activity
tumor activity in xenograft model (HT29 xenograft): demonstrates tumor activity
in vivo anti-tumor growth activity (MV4-11 xenograft): in vivo anti-tumor growth activity
in vivo anti-tumor growth activity (H1299 orthotopic model): in vivo anti-tumor growth activity
GLUT1 expression (U-87MG xenograft tumors): decrease in GLUT1 expression
apoptotic area (U-87MG xenograft tumors): significantly reduced apoptotic area
pericyte coverage of vessels (U-87MG xenograft tumors): increase in pericyte coverage of vessels
